Screening results: PubChem BioAssay, several laboratories
Sampled rows, rich in hits. Any-hit rate of the full collection: about 2.1%.
Phagocytosis inh: inhibitors of macrophage phagocytosis, primary screen, imaging, J774A.1 cells, IgG beads. J774A.1 macrophage IgG-bead phagocytosis. inhibition, % at 5 µM. 110,000 compounds, 0.07% hits. AID 1029, 2008;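 active means inhibition above the mean of the plate negative controls plus 5 SD, cut at about 13% in these data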;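 further: phagocytic index as fraction of beads internalized from green versus red external bead signal; plate controls were DMSO negative control for no effect and cytochalasin-D positive control for full effect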
MRP1 act: H69AR viability gain despite doxorubicin, primary screen, MRP-1 activator project, H69AR cells, CellTiter-Glo; 140,000 compounds, 0.61% hits; viability rescue; viability increase, % at 10 µM;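 active means viability gain under doxorubicin at or above a set limit, the compound median plus 3 SD, cut at about 4.7% in these data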;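 further: MRP-1 overexpressing cells given doxorubicin 25 µM after compound pretreatment; 18-22 h compound pretreatment then 72 h with doxorubicin before readout; 0% = doxorubicin-only wells and 100% = vehicle-treated cells without doxorubicin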
Yeast lifespan up: compounds extending yeast replicative lifespan, primary screen, S. cerevisiae, OD615; AID 775, 2007; 130,000 compounds, 0.68% hits; S. cerevisiae growth with nicotinamide; deaD strain in restrictive glucose medium; inhibition of the nicotinamide effect, % at 10 µM;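 active means inhibition above a set limit, placed 3 SD over the median of all compounds, cut at about 26% in these data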;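 further: 0% = nicotinamide-treated wells and 100% = cells grown without nicotinamide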
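Assay system: DeaD-strain S. cerevisiae. Medium: CSMM-D glucose medium, restrictive. Reagent: nicotinamide, 1.5 mM, co-present with compound. Compound: 10 µM single point, 0.25% DMSO. Schedule: culture preincubation 4 h, compound exposure 48 h, both 30 °C. Detection: absorbance at 615 nm.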
Yeast growth inh: growth inhibitors of yeast BB579 in restrictive medium, primary screen, yeast lifespan-shortening project, S. cerevisiae | OD615, 48 h | inhibition, % at 10 µM | 140,000 compounds, 0.51% hits | AID 804, 2007;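 active means inhibition above a set limit, 3 SD over the mean compound inhibition, cut at about 44% in these data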
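System: Saccharomyces cerevisiae DeaD strain BB579, replicative lifespan model yeast | Buffer or medium: Restrictive glucose-based CSMM-D medium | Times: 4 h preincubation and 48 h exposure at 30 °C | Detection: OD615 turbidity measurement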
MRP reversal: reversal of MRP1-mediated doxorubicin resistance, primary screen, H69AR cells, doxorubicin co-treatment; H69AR cells + 2 uM doxorubicin, CellTiter-Glo, 72 h; differential viability (reversal), % at 10 µM; 85,000 compounds, 0.04% hits; AID 602, 2007;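 active means viability drop by adding the cancer drug above about 55%, with treated viability meeting a 40% cutoff, limit read from the data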;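 further: viability without doxorubicin minus viability with 2 µM doxorubicin for each compound; larger differential means the compound sensitizes cells more to doxorubicin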
sdo1 growth: growth rescue of sdo1-depleted yeast, primary screen, S. cerevisiae, bone marrow failure model; 140,000 compounds, 0.21% hits; S. cerevisiae sdo1-depleted JHY4D growth rescue, OD600 30 h; active compounds read high; pdr5 snq2 efflux-pump mutant strain; z-score at 10 µM;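 active means z-score above 3 at both the 24 hr and the 30 hr optical density reads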;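 further: z-score against mean and SD of all compound wells on the same plate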
* hit, by the source's call; . = not tested or not shown; [ ] = remark or other dose.

SMILES	Phagocytosis inh	MRP1 act	Yeast lifespan up	Yeast growth inh	MRP reversal	sdo1 growth
O=C(c1ccc(-c2nnc(Nc3ccccc3)c3ccccc23)cc1)N1C[C@H]2C[C@H](C1)c1cccc(=O)n1C2	1.1	-0.8	-21.1	-57.4	2.0	-0.53
Cc1ccc(CC2SC(=O)NC2=O)cc1Cl (configuration not stated)	.	4.8*	-5.7	-31.3	1.5	0.86
CCn1c(=O)c(C(=O)Nc2cnccn2)c(O)c2ccccc21	-0.5	.	.	.	-5.9	.
CC1CC(C)CN(C(=O)Cn2c(=O)n(CCCCC(=O)NCc3ccco3)c(=O)c3ccccc32)C1 (configuration not stated)	-1.4	-1.4	-2.0	-33.3	15.9	0.3
Cn1c(SCC(=O)N2CCCc3ccccc32)nnc1-c1c[nH]c2ccccc12	-0.8	-3.2	43.1*	-44.6	.	0.91
CCCCOC(=O)Nc1nnc(CCc2ccccc2)s1	-0.5	-0.8	-8.3	-18.6	-6.2	0.67
O=C(Nc1ccc(CN2CCCCC2)cc1)c1ccc(Br)o1	-2.1	-3.0	-6.0	-20.2	12.0	1.43
Cc1cc(NC(=O)CSc2ncn(-c3ccccc3)n2)no1	.	-2.6	-28.9	-44.1	10.5	0.51
COC(=O)c1ccc(NC(=S)Nc2ccccc2)cc1	-0.3	-2.0	-4.4	-19.3	.	0.59
CCCNC(=O)c1oc2ccc3c(c2c1C)C(=O)CC(C)(C)O3	.	7.1*	-11.2	-6.7	13.5	-0.9
O=C(COc1cccc2ccccc12)Nc1nc2ccccc2[nH]1	-0.6	-1.5	-19.6	-50.9	-13.4	-0.76
C=CCc1c(C)nc(-c2ccccc2)nc1N/N=C(\C)c1ccccc1	-11.8	5.5*	-3.7	-22.7	.	-0.55
Cc1ccc(/C=C2\SC(=S)N(CCCC(=O)Nc3nccs3)C2=O)cc1	0.8	5.3*	5.4	-8.9	.	0.19
COc1ccccc1/C=C/C=N/n1c(C2CCCCC2)n[nH]c1=S	-13.3	4.8*	-4.2	-6.5	.	-1.5
O=C(/C=C/c1ccc([N+](=O)[O-])cc1)N1CCN(c2ccccc2F)CC1	-1.7	35.2*	5.4	-51.3	.	-1.43
C(#Cc1ccc(C#CCN2CCOCC2)cc1)CN1CCOCC1	0.5	-2.4	-4.0	-25.3	8.4	0.33[9.9 µM]
COc1ccc(Cl)cc1NC(=O)CSc1nnc(COc2ccccc2)n1N	-0.9	7.8*	4.3	-20.1	19.8	-0.38
CC1(CCc2ccccc2)NC(=O)N(Cc2nnc(-c3ccccc3Br)o2)C1=O (configuration not stated)	-0.5	-0.8	-11.8	-31.9	-21.3	-0.81
Cc1nn(C)c(C)c1NC(=O)CSc1nc(C2CC2)nc2c1cnn2-c1ccccc1	.	-6.7	-30.9	-0.9	77.8*	1.35
CC1=C(C)/C(=N\OS(=O)(=O)c2ccccc2)C=CC1=O	.	-2.5	-16.8	99.9*	-1.3	-2.65
O=C(/C=C/c1cccc([N+](=O)[O-])c1)c1cccs1	-4.7	-4.7	28.2*	-10.1	.	-1.16
Cc1cc(C)nc(N/N=C/c2ccccc2)n1	.	1.5	-5.4	8.8	.	0.49[15.7 µM]
O=C(Nc1nc(=O)n(C(=O)C2CC2)s1)c1ccccc1	-0.3	6.8*	-14.5	-22.8	.	-0.3
CCOC(=O)c1ccc(NC(=O)C2(c3ccc(Cl)cc3)CCCC2)cc1	.	0.1	-0.3	-7.5	.	-0.75
COc1ccc(CNC(=O)C(CCSC)NC(=O)c2ccco2)cc1 (configuration not stated)	0.6	-0.8	-13.3	-38.4	.	-0.12
SMILES	Phagocytosis inh	MRP1 act	Yeast lifespan up	Yeast growth inh	MRP reversal	sdo1 growth
O=C(Nc1nnc(COc2ccc(Cl)cc2)s1)C1CCCO1 (configuration not stated)	-0.1	8.9*	-23.7	-35.0	-0.6	0.42
CCOc1ccc(-c2nc(C#N)c(NCC(C)C)o2)cc1	-0.2	6.8*	-20.3	-20.4	5.7	-1.49
C=CCn1c(COc2ccc(Cl)cc2)nnc1SCC(=O)NCC(=O)OCC	-0.5	-0.1	-10.7	-39.3	-1.6	0.18
Cc1ccc(NC(=O)c2ccc3c(c2)N(CC(=O)N2CCCCC2)C(=O)C(C)(C)O3)cc1	-0.5	-4.9	-8.8	-19.3	-23.9	-0.52
CCN1CCN(C(=O)N[C@@H](C(=O)N[C@@H]2C(=O)N3[C@@H]2SC(C)(C)[C@@H]3C(=O)O)c2ccccc2)C(=O)C1=O	.	-1.1	0.5	-23.1	1.6	0.51
COc1cc(/C=C2/N=C(c3ccccc3F)OC2=O)cc(Cl)c1OS(C)(=O)=O	.	-0.5	-4.4	-0.9	.	0.3
